Results on one molecule are retold here after ChEMBL document CHEMBL4052683, “The discovery of benzoxazine sulfonamide inhibitors of NaV1.7: Tools that bridge efficacy and target engagement” (Bioorg Med Chem Lett, 2017).

Series [1] in a line: Inhibition of cynomolgus monkey NaV1.7 by whole cell voltage clamp method. To be noted: Macaca fascicularis. The method in brief: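 PatchXpress electrophysiology was run with a protocol giving about 20% channel inactivation. At least four concentrations at half-log spacing were applied one at a time, with washout, current recovery and holding voltage reset between each. Data were pooled from at least 10 cells, with 2–3 points per concentration, and fitted with a 4-parameter Hill curve to give one IC50.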

The test system of the next series is Rattus norvegicus. As to the kind of experiment: Analgesic activity in Sprague-Dawley rat model of formalin-induced nociception behavior assessed as reduction in formalin-evoked paw flinching at 10 mg/kg, po. The series is classed as functional. The method, boiled down:
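Sprague Dawley rats got 10, 30 or 100 mg/kg PO in 30% (w/v) hydroxypropyl β-cyclodextrin, pH 10.0 with KOH. Total phase II formalin-induced flinches were counted. Morphine sulfate 2 mg/kg SC served as control. Unbound plasma levels were measured and compared with the rat NaV1.7 IC50.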

The subject of series [2] is Plasma. The series can be described thus: Plasma concentration in C57BL/6 mouse model of histamine-induced pruritus at 30 mg/kg, po. The class given is ADME, organism-based. To be noted: in vivo. The method, boiled down: (§1)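 Male C57BL/6 mice got 30, 60 or 100 mg/kg PO in 30% hydroxypropyl β-cyclodextrin, pH 10.0, 120 min before the test. Histamine (8.15mM) was given intradermally to the nape of the neck just before testing, and scratch bouts were counted over 0–30 min. Diphenhydramine 30 mg/kg PO in water, 90 min before, served as control. Unbound plasma concentrations were measured.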

The test system of the next series is Mus musculus. As to the kind of experiment: Anti-pruritic activity in C57BL/6 mouse model of histamine-induced pruritus assessed as reduction in histamine-induced scratching at 60 mg/kg, po dosed 120 mins before test. The class given is functional. The method, boiled down: as §1
Series [3] has as its system Plasma. As to the kind of experiment: Unbound plasma concentration in Sprague-Dawley rat model of formalin-induced nociception behavior at 10 mg/kg, po. The series is classed as ADME, organism-based. To be noted: in vivo. The method, boiled down:
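Total phase II formalin-induced flinches were scored. Unbound plasma concentration was determined at each dose and related to the rat NaV1.7 IC50.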

Series [4] is described as follows: AUC (infinity) in rat at 10 mg/kg, po by LC-MS/MS method. The series is classed as ADME, organism-based. Details: dose 10 mg/kg, route oral, time infinity. The conditions noted are these: in vivo.
Series [5] has as its target Sodium channel protein type 9 subunit alpha (Homo sapiens, UniProt Q15858). The series can be described thus: Inhibition of human NaV1.7 expressed in HEK293 cells at holding potential of -125 mV with test potentials to -10 mV by whole cell voltage clamp method. The series is classed as cell-based.

Sodium channel protein type 9 subunit alpha, sequence (Q15858 whole entry): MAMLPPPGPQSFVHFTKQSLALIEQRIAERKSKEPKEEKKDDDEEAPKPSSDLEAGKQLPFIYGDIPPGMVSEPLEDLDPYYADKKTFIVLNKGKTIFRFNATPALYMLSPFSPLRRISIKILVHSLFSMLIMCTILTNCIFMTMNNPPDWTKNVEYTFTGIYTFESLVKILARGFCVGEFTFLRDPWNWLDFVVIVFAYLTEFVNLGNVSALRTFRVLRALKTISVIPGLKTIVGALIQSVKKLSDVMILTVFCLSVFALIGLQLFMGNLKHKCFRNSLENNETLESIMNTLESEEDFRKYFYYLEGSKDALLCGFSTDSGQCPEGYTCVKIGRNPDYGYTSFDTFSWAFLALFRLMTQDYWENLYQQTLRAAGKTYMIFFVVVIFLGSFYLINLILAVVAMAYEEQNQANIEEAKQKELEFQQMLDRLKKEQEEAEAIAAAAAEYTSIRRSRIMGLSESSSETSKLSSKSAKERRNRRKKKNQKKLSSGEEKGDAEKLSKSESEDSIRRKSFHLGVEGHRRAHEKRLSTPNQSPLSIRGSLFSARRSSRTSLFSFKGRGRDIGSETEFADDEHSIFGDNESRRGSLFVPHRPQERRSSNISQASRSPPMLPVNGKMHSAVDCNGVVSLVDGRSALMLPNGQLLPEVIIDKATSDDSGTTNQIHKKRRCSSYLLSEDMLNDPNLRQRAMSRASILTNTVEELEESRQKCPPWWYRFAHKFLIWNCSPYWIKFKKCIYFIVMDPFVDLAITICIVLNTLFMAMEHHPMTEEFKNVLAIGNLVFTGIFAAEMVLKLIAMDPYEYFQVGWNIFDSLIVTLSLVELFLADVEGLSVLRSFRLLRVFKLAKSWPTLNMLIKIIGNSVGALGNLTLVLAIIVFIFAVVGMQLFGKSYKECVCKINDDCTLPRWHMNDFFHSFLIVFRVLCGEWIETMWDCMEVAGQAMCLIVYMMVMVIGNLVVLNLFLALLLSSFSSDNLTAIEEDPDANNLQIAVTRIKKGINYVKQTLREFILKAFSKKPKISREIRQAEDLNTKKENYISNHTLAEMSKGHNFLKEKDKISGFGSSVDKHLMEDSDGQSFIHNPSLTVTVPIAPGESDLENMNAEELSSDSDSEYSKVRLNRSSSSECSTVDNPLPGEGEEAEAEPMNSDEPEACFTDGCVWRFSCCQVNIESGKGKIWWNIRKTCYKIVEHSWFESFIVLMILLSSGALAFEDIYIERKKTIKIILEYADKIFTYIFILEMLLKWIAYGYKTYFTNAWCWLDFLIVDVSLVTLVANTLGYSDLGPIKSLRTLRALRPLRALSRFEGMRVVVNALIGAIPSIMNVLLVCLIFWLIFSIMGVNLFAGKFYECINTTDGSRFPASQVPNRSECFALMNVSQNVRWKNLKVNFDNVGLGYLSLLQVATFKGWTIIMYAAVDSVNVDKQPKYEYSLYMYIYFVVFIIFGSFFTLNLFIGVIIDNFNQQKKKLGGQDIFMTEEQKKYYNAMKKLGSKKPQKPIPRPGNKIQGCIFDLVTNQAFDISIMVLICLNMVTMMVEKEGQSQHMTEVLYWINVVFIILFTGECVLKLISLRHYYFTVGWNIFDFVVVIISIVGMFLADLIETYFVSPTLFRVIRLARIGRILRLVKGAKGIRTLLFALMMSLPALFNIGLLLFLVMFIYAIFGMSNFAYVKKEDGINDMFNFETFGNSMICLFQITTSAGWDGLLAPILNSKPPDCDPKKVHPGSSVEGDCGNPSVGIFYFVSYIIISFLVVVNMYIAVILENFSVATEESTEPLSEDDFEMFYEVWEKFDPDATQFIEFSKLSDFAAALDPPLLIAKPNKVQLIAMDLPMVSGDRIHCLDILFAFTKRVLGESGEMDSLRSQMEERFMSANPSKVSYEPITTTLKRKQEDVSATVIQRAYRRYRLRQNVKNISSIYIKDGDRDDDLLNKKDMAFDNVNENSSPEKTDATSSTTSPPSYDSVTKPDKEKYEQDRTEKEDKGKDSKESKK

Consider `N#Cc1cc(C(F)(F)F)ccc1N1CCOc2cc(S(=O)(=O)Nc3nccs3)c(F)cc21`, for which the results for the IC50 in series [1] and in series [5] were 0.37 µM and 0.14 µM, respectively. The MPE in the series on Rattus norvegicus was 17%; with Mus musculus it was 71%. The concentration in the series with Plasma [2] stood at 61 µM. Further, in the series on Plasma [3], the “Cp(f)” value turned out to be 0.027 µM. Besides, in series [4], the AUC(0-inf) (commonly total exposure, with the tail of the curve extrapolated) came to 20 µM·h.
